Published values gathered from unrelated publications.
Target: Ephrin type-A receptor 6 (EPHA6, Homo sapiens, UniProt Q9UF33)
Sequence (Q9UF33 23-1036, as in one of the studies): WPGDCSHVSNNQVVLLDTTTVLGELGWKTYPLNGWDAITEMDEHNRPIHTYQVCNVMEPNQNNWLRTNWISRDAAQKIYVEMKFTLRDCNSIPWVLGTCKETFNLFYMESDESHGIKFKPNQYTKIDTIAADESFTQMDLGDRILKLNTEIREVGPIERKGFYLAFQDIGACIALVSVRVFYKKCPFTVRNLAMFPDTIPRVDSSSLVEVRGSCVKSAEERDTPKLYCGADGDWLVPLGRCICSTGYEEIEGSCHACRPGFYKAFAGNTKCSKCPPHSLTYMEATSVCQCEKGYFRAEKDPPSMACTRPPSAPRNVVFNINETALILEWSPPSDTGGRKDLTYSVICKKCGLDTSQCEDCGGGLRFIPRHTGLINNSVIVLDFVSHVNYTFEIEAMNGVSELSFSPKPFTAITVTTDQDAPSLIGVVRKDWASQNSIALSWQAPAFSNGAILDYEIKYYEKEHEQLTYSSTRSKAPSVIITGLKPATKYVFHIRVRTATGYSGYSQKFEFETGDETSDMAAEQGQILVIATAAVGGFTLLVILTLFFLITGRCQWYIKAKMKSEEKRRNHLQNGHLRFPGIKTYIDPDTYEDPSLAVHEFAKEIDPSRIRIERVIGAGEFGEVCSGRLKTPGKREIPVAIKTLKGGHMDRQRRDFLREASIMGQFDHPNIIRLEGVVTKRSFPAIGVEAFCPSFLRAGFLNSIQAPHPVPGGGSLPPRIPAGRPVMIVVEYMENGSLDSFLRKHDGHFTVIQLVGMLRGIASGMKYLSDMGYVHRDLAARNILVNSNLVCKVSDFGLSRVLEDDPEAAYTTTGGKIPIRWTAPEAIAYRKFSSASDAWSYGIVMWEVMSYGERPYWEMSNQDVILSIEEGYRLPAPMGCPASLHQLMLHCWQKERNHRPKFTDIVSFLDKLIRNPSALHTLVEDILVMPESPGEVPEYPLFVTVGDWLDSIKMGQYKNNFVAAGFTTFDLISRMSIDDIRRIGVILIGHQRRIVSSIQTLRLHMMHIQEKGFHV

CNCc1ccccc1-c1csc([C@@H](C)Nc2nc(C)nc3cc(OC)c(OC)cc23)c1  remaining binding (cell-free assay; competition with immobilised ligand; 1 µM): 96%
Nc1ncc2c(n1)-c1c([nH]c3ccc(C#CC4CC4)cc13)CCCC2  remaining binding (binding; competition with immobilised ligand; 1 µM): 100%
CN(C)c1nccc(-c2cnc3ncccn23)n1  remaining binding (binding; 1 µM): 98%
O=C(c1ccc(Nc2ncc(Cl)c(-c3cc4ccccc4s3)n2)cc1)N1CCC(N2CCCC2)CC1  remaining binding (binding; competition with immobilised ligand; 1 µM): 69%
COc1cc(-c2cn(C3CCc4c(F)cccc4N(CC(F)(F)F)C3=O)nn2)ccc1-n1cnc(C)c1 (stereo not drawn)  remaining binding (cell-free assay; competition with immobilised ligand; 1 µM): 100%
F[C@@H]1CCN(c2nccc(-c3cnn4ncccc34)n2)C1  remaining binding (binding; 1 µM): 80%
O=C(NCC1CCOCC1)c1n[nH]cc1NC(=O)c1c(F)cccc1F  remaining binding (binding; competition with immobilised ligand; 1 µM): 100%
COc1ncc2cc3ccccc3nc2c1C#N  remaining binding (cell-free assay; competition with immobilised ligand; 5 µM): 98%
c1cncc(-c2cccc(Nc3nccc(NC4CCCCC4)n3)c2)c1  remaining binding (binding; competition with immobilised ligand; 10 µM): 96%
O=C(Nc1cccnn1)N1CCC(=Cc2cccc(Oc3ccc(C(F)(F)F)cn3)c2)CC1  remaining binding (cell-free assay; competition with immobilised ligand; 1 µM): 78%
CN(c1nccc(-c2cnn3ncccc23)n1)C1CC1  remaining binding (binding; 1 µM): 99%
O=C(N[C@H]1CCCCC/C=C\C2C[C@@]2(C(=O)O)NC(=O)[C@@H]2C[C@@H](Oc3ccncc3)CN2C1=O)OC1CCCC1 (stereo partly drawn)  remaining binding (cell-free assay; competition with immobilised ligand; 1 µM): 100%
CC1CCCN1c1nccc(-c2cnn3ncccc23)n1 (stereo not drawn)  remaining binding (binding; 1 µM): 94%
C[C@@H](c1ccc(-n2cnc3c(N)ncnc32)cc1)N1CCc2nn(C)c(Cc3ccccc3)c2C1=O  remaining binding (binding; competition with immobilised ligand; 0.1 µM): 100%
CNC(=O)[C@@H]1CC[C@@H](n2c(-c3ccc4cnccc4c3)nc3ccc(C(=O)NCc4cccc(C(N)=O)c4)cc32)C1  remaining binding (binding; competition with immobilised ligand; 1 µM): 100%
O=C(NCCCN1CCOCC1)c1ccc(Nc2nccc(-c3cc4ccccc4s3)n2)cc1  remaining binding (binding; competition with immobilised ligand; 1 µM): 97%
CN(C)c1ncc(F)c(-c2cnn3ncccc23)n1  remaining binding (binding; 1 µM): 82%
Cn1nc(C(=O)NCc2ccc(C(=O)O)cc2)cc1-c1ccc2[nH]ccc2c1  remaining binding (cell-free assay; competition with immobilised ligand; 0.1 µM): 100%
Cc1cnc(Nc2ccc(C(=O)N3CCC(N4CCCC4)CC3)cc2)nc1-c1cc2ccccc2s1  remaining binding (binding; competition with immobilised ligand; 1 µM): 65%
C[C@H]1CCN(c2nccc(-c3cnn4ncccc34)n2)C1  remaining binding (binding; 1 µM): 100%
CCCCN(CCCC)C(=O)CN1C[C@H](c2cc(OC)c3c(c2)OCO3)[C@@H](C(=O)O)[C@@H]1CC(C)(C)CCC  remaining binding (cell-free assay; competition with immobilised ligand; 1 µM): 100%
